Test results taken from ChEMBL document CHEMBL1153746, “Mansouramycins A-D, cytotoxic isoquinolinequinones from a marine streptomycete” (J Nat Prod, 2009).

Assays:
Format in all cases: functional, cell-based
[1] = Cytotoxicity against human 1752L cells after 4 days by propidium iodide assay; conditions: 96 h
In short: (§1)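 Monolayer cell proliferation assay across a panel of up to 36 human tumour lines covering 14 solid tumour types. Lines came either from patient tumours grown as subcutaneous xenografts in NMRI nu/nu mice or from culture collections (ATCC, NCI, DSMZ). Potency is given as IC50.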

[2] = Cytotoxicity against human 629L cells after 4 days by propidium iodide assay; conditions: 96 h; in short: as §1
[3] = Cytotoxicity against human 899L cells after 4 days by propidium iodide assay; conditions: 96 h; in short: as §1
[4] = Cytotoxicity against human RXF 486L cells after 4 days by propidium iodide assay; conditions: 96 h; in short: as §1
[5] = Cytotoxicity against human MEXF 462NL cells after 4 days by propidium iodide assay; conditions: 96 h; in short: as §1
[6] = Cytotoxicity against human 1218L cells after 4 days by propidium iodide assay; conditions: 96 h; in short: as §1
CWR22R = experiment: Cytotoxicity against human 22Rv1 cells after 4 days by propidium iodide assay; conditions: 22Rv1, 96 h; in short: as §1
[7] = Cytotoxicity against human PC3M cells after 4 days by propidium iodide assay; conditions: PC-3M, 96 h; in short: as §1
[8] = Cytotoxicity against human 289L cells after 4 days by propidium iodide assay; conditions: 96 h; in short: as §1
[9] = Cytotoxicity against human GXF251L cells after 4 days by propidium iodide assay; conditions: GXF 251L, 96 h; in short: as §1
[10] = Cytotoxicity against human 498NL cells after 4 days by propidium iodide assay; conditions: 96 h; in short: as §1
[11] = Cytotoxicity against human 276L cells after 4 days by propidium iodide assay; conditions: 96 h; in short: as §1
[12] = Cytotoxicity against human MAXF 401NL cells after 4 days by propidium iodide assay; conditions: 96 h; in short: as §1
[13] = Cytotoxicity against human 1657L cells after 4 days by propidium iodide assay; conditions: 96 h; in short: as §1
[14] = Cytotoxicity against human UXF 1138L cells after 4 days by propidium iodide assay; conditions: 96 h; in short: as §1
[15] = Cytotoxicity against human LXFL 529L cells after 4 days by propidium iodide assay; conditions: 96 h; in short: as §1
OVCAR-3 = experiment: Cytotoxicity against human OVCAR-3 cells after 4 days by propidium iodide assay; conditions: OVCAR-3, 96 h; in short: as §1
[16] = Cytotoxicity against human 393NL cells after 4 days by propidium iodide assay; conditions: 96 h; in short: as §1
LNCaP = experiment: Cytotoxicity against human LNCAP cells after 4 days by propidium iodide assay; conditions: 96 h; in short: as §1
SF-268 = experiment: Cytotoxicity against human SF268 cells after 4 days by propidium iodide assay; conditions: SF-268, 96 h; in short: as §1
[17] = Cytotoxicity against human 276 cells after 7 to 20 days by clonogenic assay
In short: (§2)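 Colony formation assay for clonogenicity. Cell suspensions were prepared from patient-derived human tumour xenografts, kept by serial subcutaneous passage in NMRI nu/nu mice. Cells were embedded and incubated in culture medium containing soft agar. Potency is given as IC50.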

[18] = Cytotoxicity against human 575 cells after 7 to 20 days by clonogenic assay; in short: as §2
[19] = Cytotoxicity against human RXF631 cells after 7 to 20 days by clonogenic assay; conditions: RXF 631; in short: as §2
[20] = Cytotoxicity against human 899 cells after 7 to 20 days by clonogenic assay; in short: as §2
[21] = Cytotoxicity against human 514 cells after 7 to 20 days by clonogenic assay; in short: as §2
[22] = Cytotoxicity against human 1322 cells after 7 to 20 days by clonogenic assay; in short: as §2
[23] = Cytotoxicity against human NSB008 cells after 7 to 20 days by clonogenic assay
In short: (§3)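 Colony formation assay on hematopoietic stem cells from cord blood, used as nonmalignant tissue. Cells were embedded and incubated in culture medium containing methyl cellulose. Potency is given as IC50.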

[24] = Cytotoxicity against human NSB005 cells after 7 to 20 days by clonogenic assay; in short: as §3
[25] = Cytotoxicity against human 394NL cells after 4 days by propidium iodide assay; conditions: 96 h; in short: as §1
[26] = Cytotoxicity against human 1218 cells after 7 to 20 days by clonogenic assay; in short: as §2
[27] = Cytotoxicity against human LXFA 526 cells after 7 to 20 days by clonogenic assay; in short: as §2
[28] = Cytotoxicity against human 514L cells after 4 days by propidium iodide assay; conditions: 96 h; in short: as §1
[29] = Cytotoxicity against human 401 cells after 7 to 20 days by clonogenic assay; in short: as §2
[30] = Cytotoxicity against human 1121L cells after 4 days by propidium iodide assay; conditions: 96 h; in short: as §1
MCF7 = experiment: Cytotoxicity against human MCF7 cells after 4 days by propidium iodide assay; conditions: MCF7, 96 h; in short: as §1
[31] = Cytotoxicity against human 1619L cells after 4 days by propidium iodide assay; conditions: 96 h; in short: as §1
[32] = Cytotoxicity against human RXF 944L cells after 4 days by propidium iodide assay; conditions: 96 h; in short: as §1
HCT-116 = experiment: Cytotoxicity against human HCT116 cells after 4 days by propidium iodide assay; conditions: HCT-116, 96 h; in short: as §1
[33] = Cytotoxicity against human 520L cells after 4 days by propidium iodide assay; conditions: 96 h; in short: as §1
DU-145 = experiment: Cytotoxicity against human DU145 cells after 4 days by propidium iodide assay; conditions: DU-145, 96 h; in short: as §1
PANC-1 = experiment: Cytotoxicity against human PANC1 cells after 4 days by propidium iodide assay; conditions: PANC-1, 96 h; in short: as §1
[34] = Cytotoxicity against human 526L cells after 4 days by propidium iodide assay; conditions: 96 h; in short: as §1
[35] = Cytotoxicity against human 536L cells after 4 days by propidium iodide assay; conditions: 96 h; in short: as §1
NCI-H460 = experiment: Cytotoxicity against human H460 cells after 4 days by propidium iodide assay; conditions: NCI-H460, 96 h; in short: as §1
[36] = Cytotoxicity against human 1781L cells after 4 days by propidium iodide assay; conditions: 96 h; in short: as §1
HT-29 = experiment: Cytotoxicity against human HT-29 cells after 4 days by propidium iodide assay; conditions: HT-29, 96 h; in short: as §1
[37] = Cytotoxicity against human BXF T24 cells after 4 days by propidium iodide assay; conditions: T-24, 96 h; in short: as §1
[38] = Cytotoxicity against human LXFA 629L cells after 7 to 20 days by clonogenic assay; in short: as §2
[39] = Cytotoxicity against human 243 cells after 7 to 20 days by clonogenic assay; in short: as §2
[40] = in the assay text read “MTT assay” for “propidium iodide assay”

## CNC1=C(Cl)C(=O)c2cc(C)ncc2C1=O
[1]
  IC50: 5190 nM
[2]
  IC50: 1230 nM
[3]
  IC50: 13900 nM
[4]
  IC50: 17900 nM
[5]
  IC50: 5640 nM
[6]
  IC50: 1380 nM
CWR22R
  IC50: 5670 nM
[7]
  IC50: 3230 nM
[8]
  IC50: 5960 nM
[9]
  IC50: 1750 nM
[10]
  IC50: 1340 nM
[11]
  IC50: 360 nM
[12]
  IC50: 3550 nM
[13]
  IC50: 1810 nM
[14]
  IC50: 1680 nM
[15]
  IC50: 1540 nM
OVCAR-3
  IC50: 2000 nM
[16]
  IC50: 1570 nM

## CNC1=CC(=O)c2cc(C)ncc2C1=O
LNCaP
  IC50: 6360 nM
SF-268
  IC50: 1800 nM
[17]
  IC50: 330 nM
[18]
  IC50: 8350 nM
[19]
  IC50: 7810 nM
[1]
  IC50: 6020 nM
[2]
  IC50: 1180 nM
[20]
  IC50: 5350 nM
[21]
  IC50: 50 nM
[22]
  IC50: 8350 nM
[3]; [40]
  IC50: 6600 nM
[23]
  IC50: 4530 nM
[4]
  IC50: 50600 nM
[5]
  IC50: 19000 nM
[24]
  IC50: 4580 nM
[25]
  IC50: 5720 nM
[6]
  IC50: 10300 nM
CWR22R
  IC50: 4690 nM
[26]
  IC50: 4340 nM
[27]
  IC50: 4310 nM
[28]
  IC50: 2020 nM
[29]
  IC50: 3890 nM
[30]
  IC50: 6560 nM
[7]
  IC50: 6040 nM
[8]
  IC50: 3040 nM
MCF7
  IC50: 1110 nM
[31]; [40]
  IC50: 4010 nM
[32]
  IC50: 5430 nM
HCT-116
  IC50: 3620 nM
[9]
  IC50: 3600 nM
[33]; [40]
  IC50: 240 nM
DU-145
  IC50: 340 nM
[10]
  IC50: 5210 nM
PANC-1
  IC50: 3830 nM
[34]
  IC50: 10600 nM
[11]
  IC50: 350 nM
[35]
  IC50: 380 nM
NCI-H460
  IC50: 3920 nM
[12]
  IC50: 17300 nM
[13]; [40]
  IC50: 4930 nM
[14]; [40]
  IC50: 2230 nM
[36]
  IC50: 9890 nM
HT-29
  IC50: 1980 nM
[37]
  IC50: 610 nM
[15]
  IC50: 4880 nM
OVCAR-3; [40]
  IC50: 7640 nM
[38]
  IC50: 1630 nM
[39]
  IC50: 10300 nM
[16]
  IC50: 4160 nM

## CNC1=CC(=O)c2cc(C(=O)OC)ncc2C1=O
LNCaP
  IC50: 1430 nM
SF-268
  IC50: 8 nM
[1]
  IC50: 130 nM
[2]
  IC50: 16 nM
[3]
  IC50: 134 nM
[4]
  IC50: 1650 nM
[5]
  IC50: 179 nM
[25]
  IC50: 106 nM
[6]
  IC50: 134 nM
CWR22R
  IC50: 671 nM
[28]
  IC50: 12 nM
[30]
  IC50: 150 nM
[7]
  IC50: 215 nM
[8]
  IC50: 130 nM
MCF7
  IC50: 12 nM
[31]
  IC50: 45 nM
[32]
  IC50: 20 nM
HCT-116
  IC50: 114 nM
[9]
  IC50: 167 nM
[33]
  IC50: 12 nM
DU-145
  IC50: 992 nM
[10]
  IC50: 130 nM
PANC-1
  IC50: 549 nM
[34]
  IC50: 110 nM
[11]
  IC50: 8 nM
[35]
  IC50: 146 nM
NCI-H460
  IC50: 134 nM
[12]
  IC50: 195 nM
[13]
  IC50: 61 nM
[14]
  IC50: 12 nM
[36]
  IC50: 114 nM
HT-29
  IC50: 146 nM
[37]
  IC50: 8 nM
[15]
  IC50: 89 nM
OVCAR-3
  IC50: 12 nM
[16]
  IC50: 122 nM
